Assays:
[1] = biological target: Metabotropic glutamate receptor 1 (Homo sapiens, UniProt Q13255); assay: Inhibitory concentration against human metabotropic glutamate receptor
Method in brief: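 Human mGlu1a receptor stably expressed in L929sA cells grown in GlutaMAX1 medium with 10% heat-inactivated dialyzed fetal calf serum, streptomycin and penicillin. Antagonism of receptor activation was read as intracellular Ca2+ response on a fluorometric imaging plate reader. IC50 is the mean of two or three independent experiments.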

[2] = biological target: Metabotropic glutamate receptor 1 (Rattus norvegicus, UniProt P23385); assay: Inhibitory concentration against rat metabotropic glutamate receptor 1
Sequence of Metabotropic glutamate receptor 1 (Rattus norvegicus, UniProt P23385) (P23385 whole entry): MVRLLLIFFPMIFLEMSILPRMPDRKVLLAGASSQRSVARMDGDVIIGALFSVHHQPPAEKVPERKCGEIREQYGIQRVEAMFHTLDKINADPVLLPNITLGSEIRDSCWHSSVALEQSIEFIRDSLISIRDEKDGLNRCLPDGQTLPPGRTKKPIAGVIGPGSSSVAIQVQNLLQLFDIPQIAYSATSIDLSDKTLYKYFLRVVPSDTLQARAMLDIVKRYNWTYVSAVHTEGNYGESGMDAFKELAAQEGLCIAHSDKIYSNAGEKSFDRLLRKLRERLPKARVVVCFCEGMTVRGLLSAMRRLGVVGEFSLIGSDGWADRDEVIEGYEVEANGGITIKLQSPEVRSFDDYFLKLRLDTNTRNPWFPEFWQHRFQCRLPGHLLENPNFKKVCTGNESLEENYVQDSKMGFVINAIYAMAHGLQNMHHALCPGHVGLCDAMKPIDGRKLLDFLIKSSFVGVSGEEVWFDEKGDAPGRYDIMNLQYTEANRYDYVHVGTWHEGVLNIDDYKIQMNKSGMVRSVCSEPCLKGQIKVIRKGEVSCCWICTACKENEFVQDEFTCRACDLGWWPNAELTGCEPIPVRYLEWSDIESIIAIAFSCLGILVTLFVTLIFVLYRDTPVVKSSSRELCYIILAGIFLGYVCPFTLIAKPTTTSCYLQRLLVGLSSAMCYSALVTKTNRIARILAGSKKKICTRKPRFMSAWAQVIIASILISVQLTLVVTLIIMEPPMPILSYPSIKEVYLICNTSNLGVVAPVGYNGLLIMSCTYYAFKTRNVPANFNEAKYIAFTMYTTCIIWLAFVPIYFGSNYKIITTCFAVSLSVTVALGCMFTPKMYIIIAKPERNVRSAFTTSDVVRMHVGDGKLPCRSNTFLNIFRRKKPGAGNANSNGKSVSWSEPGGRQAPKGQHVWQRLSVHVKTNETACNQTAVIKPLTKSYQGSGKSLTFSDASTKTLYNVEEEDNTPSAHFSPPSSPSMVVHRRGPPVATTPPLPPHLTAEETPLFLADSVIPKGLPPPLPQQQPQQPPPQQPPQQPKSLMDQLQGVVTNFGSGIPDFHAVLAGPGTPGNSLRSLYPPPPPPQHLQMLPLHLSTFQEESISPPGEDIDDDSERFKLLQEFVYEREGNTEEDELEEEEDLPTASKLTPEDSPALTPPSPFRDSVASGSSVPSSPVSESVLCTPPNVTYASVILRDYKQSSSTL
Method in brief: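 Rat mGlu1a stably expressed in CHO-dhfr- cells grown in DMEM/GlutaMAX1 with 10% heat-inactivated dialyzed fetal calf serum, 0.4 mM L-proline and antibiotics. Inhibition of receptor activation was measured as intracellular Ca2+ rise on a fluorometric imaging plate reader. IC50 is the mean of two or three independent experiments.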

[3] = Total plasma clearance in rat after the single intravenous administration at 2.5 mg/kg; format: ADME, organism-based; parameters: dose 2.5 mg/kg, route intravenous
Method in brief: (§1)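 Rats received a single intravenous 2.5 mg/kg dose. Plasma kinetics were followed to derive elimination half-life and total plasma clearance.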

[4] = Half life in rat after the single intravenous administration at 2.5 mg/kg; format: ADME, organism-based; parameters: dose 2.5 mg/kg, route intravenous; conditions: in vivo; method in brief: as §1

Sequence of Metabotropic glutamate receptor 1 (Homo sapiens, UniProt Q13255) (Q13255 whole entry): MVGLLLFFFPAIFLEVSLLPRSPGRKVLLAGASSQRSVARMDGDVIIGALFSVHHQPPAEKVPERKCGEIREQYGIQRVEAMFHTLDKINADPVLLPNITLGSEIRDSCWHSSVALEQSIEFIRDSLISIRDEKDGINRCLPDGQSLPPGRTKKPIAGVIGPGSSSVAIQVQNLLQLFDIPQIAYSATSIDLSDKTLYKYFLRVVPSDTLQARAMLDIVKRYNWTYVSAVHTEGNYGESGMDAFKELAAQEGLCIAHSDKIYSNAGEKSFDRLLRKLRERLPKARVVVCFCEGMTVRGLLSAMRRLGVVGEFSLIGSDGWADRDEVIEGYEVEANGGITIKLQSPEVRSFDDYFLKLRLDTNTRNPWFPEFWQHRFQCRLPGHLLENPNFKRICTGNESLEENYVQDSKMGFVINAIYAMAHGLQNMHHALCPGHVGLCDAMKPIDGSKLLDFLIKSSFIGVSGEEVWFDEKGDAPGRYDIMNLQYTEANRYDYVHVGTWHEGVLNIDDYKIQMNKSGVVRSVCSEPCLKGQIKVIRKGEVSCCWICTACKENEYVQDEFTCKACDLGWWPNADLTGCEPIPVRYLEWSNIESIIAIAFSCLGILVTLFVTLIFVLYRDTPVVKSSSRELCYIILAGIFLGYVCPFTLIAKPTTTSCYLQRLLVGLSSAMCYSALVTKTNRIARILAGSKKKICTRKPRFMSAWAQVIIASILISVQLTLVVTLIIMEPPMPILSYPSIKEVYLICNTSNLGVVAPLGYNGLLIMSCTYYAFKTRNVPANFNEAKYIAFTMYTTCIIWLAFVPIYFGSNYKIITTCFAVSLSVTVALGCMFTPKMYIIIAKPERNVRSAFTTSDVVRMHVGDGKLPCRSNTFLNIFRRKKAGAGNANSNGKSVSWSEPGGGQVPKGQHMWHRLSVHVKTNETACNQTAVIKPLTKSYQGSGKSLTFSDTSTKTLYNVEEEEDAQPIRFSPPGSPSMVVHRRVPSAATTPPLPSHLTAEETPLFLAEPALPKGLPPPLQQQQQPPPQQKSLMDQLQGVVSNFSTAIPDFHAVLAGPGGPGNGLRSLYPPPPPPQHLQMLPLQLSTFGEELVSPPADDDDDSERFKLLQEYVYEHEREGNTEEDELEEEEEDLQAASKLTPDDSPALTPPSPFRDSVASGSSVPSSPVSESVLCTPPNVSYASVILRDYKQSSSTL

Row | IC50 [1] [nM] | IC50 [2] [nM] | clearance [3] [mL/min/kg] | half-life [4] [min] | SMILES
1 | 29 |  |  |  | CO[C@H]1CC[C@@H](C(=O)c2ccc3nc4c(cc3c2)CCCN4C)CC1
2 | > 10000 | 230 |  |  | CCc1cc2cc(C(=O)CCc3ccccc3)ccc2nc1C
3 |  | 435 |  |  | CCc1cc2cc(C(=O)Cc3cccc(OC)c3)ccc2nc1C
4 | 2 | 2 |  |  | CO[C@H]1CC[C@@H](C(=O)c2ccc3nc4c(cc3c2)CCS4)CC1
5 |  | 645 |  |  | CCc1cc2cc(C(=O)Cc3ccc(N(C)C)cc3)ccc2nc1C
6 | 450 | 45 |  |  | CCc1cc2cc(C(=O)[C@H]3CC[C@@H](OC)CC3)ccc2n2nnnc12
7 |  | 3310 |  |  | CCc1cc2cc(C(=O)C3CCC(OC)CC3)ccc2nc1-c1cccs1 (configuration not stated)
8 | 3 |  |  |  | CCCc1ccc2cc(C(=O)[C@H]3CC[C@@H](OC)CC3)ccc2n1
9 |  | > 10000 |  |  | CCc1cc2cc(C(=O)Cc3ccc(OC)c(OC)c3)ccc2nc1C
10 | 80 |  |  |  | CCc1cc2cc(C(=O)C3CCC(O)CC3)ccc2nc1C (configuration not stated)
11 | 51 | 10 |  |  | CCc1cc2cc(C(=O)Cc3ccccc3)ccc2nc1C
12 |  | 8300 |  |  | O=C(Cc1ccccc1)c1ccc2cc3c(nc2c1)OCCC3
13 | 0.56 |  |  |  | CO[C@H]1CC[C@@H](C(=O)c2ccc3nc4c(cc3c2)CCC4)CC1
14 | 18 | 80 |  |  | CO[C@H]1CC[C@@H](C(=O)c2ccc3nc4c(cc3c2)CCCCC4)CC1
15 | 74 | 7 |  |  | O=C(Cc1ccsc1)c1ccc2nc3c(cc2c1)CCCO3
16 |  | 126 |  |  | CCc1cc2cc(C(=O)C34CC5CC(CC(C5)C3)C4)ccc2nc1C
17 | 16 | 125 |  |  | C[C@H]1CC[C@@H](C(=O)c2ccc3nc4c(cc3c2)CCCCC4)CC1
18 | 9 |  |  |  | CCc1cc2cc(C(=O)[C@H]3CC[C@@H](OC)CC3)ccc2nc1F
19 | 160 | 85 |  |  | O=C(CCc1ccccc1)c1ccc2nc3c(cc2c1)CCCO3
20 | 14 | 6 |  |  | O=C(Cc1ccccc1)c1ccc2nc3c(cc2c1)CCCO3
21 |  | > 10000 |  |  | CCc1cc2cc(C(=O)C3CCC(OC)CC3)ccc2nc1-c1nccs1 (configuration not stated)
22 | 8 |  |  |  | CCc1cc2cc(C(=O)C3CCC(OC)CC3)ccc2nc1CC (stereo in doubt; cis)
23 | 0.55 | 3 | 91.7 | 19.2 | CO[C@H]1CC[C@@H](C(=O)c2ccc3nc4c(cc3c2)CCCO4)CC1 (stereo in doubt; form 1)
24 | 106 | 45 |  |  | CO[C@H]1CC[C@@H](C(=O)c2ccc3nc4c(cc3c2)CCCO4)CC1 (stereo in doubt; form 2)
